These results are taken from ChEMBL document CHEMBL1133913, “Discovery of (R)-1-[2-hydroxy-3-(4-hydroxy-phenyl)-propyl]-4-(4-methyl-benzyl)-piperidin-4-ol: a novel NR1/2B subtype selective NMDA receptor antagonist” (Bioorg Med Chem Lett, 2001).

Bounds are passed on as bounds.

Assay [1] has as its target Glutamate [NMDA] receptor. As to the kind of experiment: Displacement of [3H]25-6981 from N-methyl-D-aspartate glutamate receptor. In kind it is protein-complex assay. A general note: Loss of bound radioactivity is the signal in a displacement assay; it reports binding, not function.
Assay [2] has as its target T1, Adrenergic receptor alpha-1 (Homo sapiens, UniProt P35348+P25100+P35368).
T1 sequence (P35348 whole entry): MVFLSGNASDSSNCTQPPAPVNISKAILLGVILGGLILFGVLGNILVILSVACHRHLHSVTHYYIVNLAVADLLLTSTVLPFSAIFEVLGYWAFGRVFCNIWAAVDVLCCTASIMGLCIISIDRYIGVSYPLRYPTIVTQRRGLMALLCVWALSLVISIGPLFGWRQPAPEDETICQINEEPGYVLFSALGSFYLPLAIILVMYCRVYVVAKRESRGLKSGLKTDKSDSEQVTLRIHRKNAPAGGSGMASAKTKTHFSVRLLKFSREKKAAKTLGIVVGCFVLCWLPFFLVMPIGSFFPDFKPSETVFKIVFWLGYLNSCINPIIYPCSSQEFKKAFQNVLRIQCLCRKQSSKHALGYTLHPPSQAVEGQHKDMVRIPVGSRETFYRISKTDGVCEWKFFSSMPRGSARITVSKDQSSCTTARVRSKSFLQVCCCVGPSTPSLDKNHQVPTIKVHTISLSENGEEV
T1 sequence (P25100 whole entry): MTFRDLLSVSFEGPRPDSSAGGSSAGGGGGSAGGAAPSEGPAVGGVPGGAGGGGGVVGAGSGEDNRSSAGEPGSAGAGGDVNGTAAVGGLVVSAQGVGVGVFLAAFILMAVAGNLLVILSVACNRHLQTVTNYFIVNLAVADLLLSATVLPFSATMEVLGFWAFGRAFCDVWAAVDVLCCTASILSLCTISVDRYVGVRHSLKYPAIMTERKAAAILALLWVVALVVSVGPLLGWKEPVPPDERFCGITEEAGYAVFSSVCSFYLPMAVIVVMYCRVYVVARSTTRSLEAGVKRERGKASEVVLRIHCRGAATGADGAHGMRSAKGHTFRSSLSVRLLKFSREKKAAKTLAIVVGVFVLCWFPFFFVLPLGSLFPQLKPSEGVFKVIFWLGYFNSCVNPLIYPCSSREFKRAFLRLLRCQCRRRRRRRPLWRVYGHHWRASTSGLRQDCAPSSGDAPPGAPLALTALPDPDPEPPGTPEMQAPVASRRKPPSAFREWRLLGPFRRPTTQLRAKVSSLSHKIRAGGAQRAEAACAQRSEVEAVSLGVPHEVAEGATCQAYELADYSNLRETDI
T1 sequence (P35368 whole entry): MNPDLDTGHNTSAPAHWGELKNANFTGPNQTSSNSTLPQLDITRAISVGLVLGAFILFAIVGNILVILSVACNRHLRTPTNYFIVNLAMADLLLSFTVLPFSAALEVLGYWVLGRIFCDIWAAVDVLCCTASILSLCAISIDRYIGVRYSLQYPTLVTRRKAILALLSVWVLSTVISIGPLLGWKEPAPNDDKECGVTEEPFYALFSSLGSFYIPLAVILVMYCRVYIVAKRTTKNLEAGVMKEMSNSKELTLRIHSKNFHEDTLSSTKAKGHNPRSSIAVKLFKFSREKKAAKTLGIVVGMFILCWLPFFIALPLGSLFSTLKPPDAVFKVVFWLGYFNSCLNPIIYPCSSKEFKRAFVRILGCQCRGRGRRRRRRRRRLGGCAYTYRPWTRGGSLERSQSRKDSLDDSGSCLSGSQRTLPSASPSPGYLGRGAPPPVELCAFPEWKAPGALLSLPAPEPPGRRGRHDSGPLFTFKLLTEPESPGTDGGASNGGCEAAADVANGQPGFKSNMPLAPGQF
Nature of the assay: (§1) In vitro binding affinity towards Alpha-1 adrenergic receptor by displacing [3H]prazosin radioligand. It is filed as protein assay.

In assay [3] the target is Adrenergic receptor alpha-1 (Homo sapiens) (UniProt P35348+P25100+P35368). As to the kind of experiment: Selectivity ratio of alpha-1 receptor to that of NMDA was determined. It is filed as protein assay.
Assay [4] deals with Mus musculus. Nature of the assay: In vivo evaluation for sound induced seizures in DBA/2 mice on intraperitoneal administration of compound 30 minutes before testing. It is filed as functional. The note with it: ip. The method, boiled down:
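Mice given the compound intraperitoneally, then tested in the standard sound-induced seizure assay. An ED50 in mg/kg was derived for protection.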

The target in assay [5] is Glutamate receptor ionotropic, NMDA 2B (Rattus norvegicus, UniProt P35439+Q00960). Nature of the assay: Evaluated for in vitro inhibition of recombinant rat NR1C/2B receptor expressed in xenopus oocytes. It is filed as cell-based, Oocyte. The method, boiled down: (§2)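 Two-electrode voltage clamp on Xenopus oocytes expressing recombinant rat NMDA receptors, NR1C/2A or NR1C/2B subunit combination. Concentrations spanned 10 nM–[…]. Values are the geometric mean of three experiments.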
Chain of Glutamate receptor ionotropic, NMDA 2B (Q00960 whole entry, one chain of several): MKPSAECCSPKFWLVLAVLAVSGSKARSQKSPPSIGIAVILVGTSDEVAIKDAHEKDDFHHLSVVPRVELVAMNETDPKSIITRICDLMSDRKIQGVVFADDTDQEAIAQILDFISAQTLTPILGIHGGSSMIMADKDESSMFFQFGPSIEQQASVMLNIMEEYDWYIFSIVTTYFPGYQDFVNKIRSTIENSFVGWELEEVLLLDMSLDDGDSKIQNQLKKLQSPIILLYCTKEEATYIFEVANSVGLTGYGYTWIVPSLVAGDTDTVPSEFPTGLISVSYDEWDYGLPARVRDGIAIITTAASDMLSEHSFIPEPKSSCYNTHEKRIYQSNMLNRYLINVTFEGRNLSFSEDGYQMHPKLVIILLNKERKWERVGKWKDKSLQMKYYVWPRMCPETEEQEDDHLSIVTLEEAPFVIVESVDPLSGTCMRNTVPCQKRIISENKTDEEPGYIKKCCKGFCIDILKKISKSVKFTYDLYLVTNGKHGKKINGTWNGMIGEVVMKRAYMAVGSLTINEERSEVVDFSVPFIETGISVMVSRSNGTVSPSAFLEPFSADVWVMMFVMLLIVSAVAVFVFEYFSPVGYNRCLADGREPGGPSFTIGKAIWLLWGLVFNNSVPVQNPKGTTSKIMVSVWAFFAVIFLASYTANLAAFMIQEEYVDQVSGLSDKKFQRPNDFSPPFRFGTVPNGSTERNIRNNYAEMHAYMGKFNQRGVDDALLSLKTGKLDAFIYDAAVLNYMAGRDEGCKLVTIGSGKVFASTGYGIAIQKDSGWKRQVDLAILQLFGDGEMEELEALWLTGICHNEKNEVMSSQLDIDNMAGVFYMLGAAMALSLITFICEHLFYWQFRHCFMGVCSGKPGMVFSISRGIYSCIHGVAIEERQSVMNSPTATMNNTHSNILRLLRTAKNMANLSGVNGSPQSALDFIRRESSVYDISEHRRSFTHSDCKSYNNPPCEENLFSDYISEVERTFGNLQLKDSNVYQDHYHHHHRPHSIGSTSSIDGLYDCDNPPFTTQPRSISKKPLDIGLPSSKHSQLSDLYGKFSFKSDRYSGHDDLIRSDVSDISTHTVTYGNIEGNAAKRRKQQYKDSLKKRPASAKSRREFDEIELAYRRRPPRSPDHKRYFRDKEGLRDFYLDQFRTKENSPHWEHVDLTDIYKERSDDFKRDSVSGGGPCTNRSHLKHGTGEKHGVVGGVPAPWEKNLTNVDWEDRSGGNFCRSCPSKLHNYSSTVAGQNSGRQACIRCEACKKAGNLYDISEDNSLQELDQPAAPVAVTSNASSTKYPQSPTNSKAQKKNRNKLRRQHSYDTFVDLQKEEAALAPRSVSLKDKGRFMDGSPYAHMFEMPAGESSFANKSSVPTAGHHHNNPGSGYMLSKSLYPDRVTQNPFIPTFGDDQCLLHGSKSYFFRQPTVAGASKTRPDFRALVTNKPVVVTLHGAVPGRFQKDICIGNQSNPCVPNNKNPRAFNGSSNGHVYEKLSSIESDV

Assay [6] has as its target T2, Alpha-1A adrenergic receptor (Homo sapiens, UniProt P35348).
T2 sequence (P35348 whole entry): T1 sequence (P35348 whole entry)
The description is as §1.

Assay [7] addresses Glutamate receptor ionotropic, NMDA 2A (Rattus norvegicus, UniProt P35439+Q00959). As to the kind of experiment: Evaluated for in vitro inhibition of recombinant rat NR1C/2A receptor expressed in xenopus oocytes. In kind it is cell-based, Oocyte. Summed up: as §2

Chain of Glutamate receptor ionotropic, NMDA 2A (Q00959 whole entry, one chain of several): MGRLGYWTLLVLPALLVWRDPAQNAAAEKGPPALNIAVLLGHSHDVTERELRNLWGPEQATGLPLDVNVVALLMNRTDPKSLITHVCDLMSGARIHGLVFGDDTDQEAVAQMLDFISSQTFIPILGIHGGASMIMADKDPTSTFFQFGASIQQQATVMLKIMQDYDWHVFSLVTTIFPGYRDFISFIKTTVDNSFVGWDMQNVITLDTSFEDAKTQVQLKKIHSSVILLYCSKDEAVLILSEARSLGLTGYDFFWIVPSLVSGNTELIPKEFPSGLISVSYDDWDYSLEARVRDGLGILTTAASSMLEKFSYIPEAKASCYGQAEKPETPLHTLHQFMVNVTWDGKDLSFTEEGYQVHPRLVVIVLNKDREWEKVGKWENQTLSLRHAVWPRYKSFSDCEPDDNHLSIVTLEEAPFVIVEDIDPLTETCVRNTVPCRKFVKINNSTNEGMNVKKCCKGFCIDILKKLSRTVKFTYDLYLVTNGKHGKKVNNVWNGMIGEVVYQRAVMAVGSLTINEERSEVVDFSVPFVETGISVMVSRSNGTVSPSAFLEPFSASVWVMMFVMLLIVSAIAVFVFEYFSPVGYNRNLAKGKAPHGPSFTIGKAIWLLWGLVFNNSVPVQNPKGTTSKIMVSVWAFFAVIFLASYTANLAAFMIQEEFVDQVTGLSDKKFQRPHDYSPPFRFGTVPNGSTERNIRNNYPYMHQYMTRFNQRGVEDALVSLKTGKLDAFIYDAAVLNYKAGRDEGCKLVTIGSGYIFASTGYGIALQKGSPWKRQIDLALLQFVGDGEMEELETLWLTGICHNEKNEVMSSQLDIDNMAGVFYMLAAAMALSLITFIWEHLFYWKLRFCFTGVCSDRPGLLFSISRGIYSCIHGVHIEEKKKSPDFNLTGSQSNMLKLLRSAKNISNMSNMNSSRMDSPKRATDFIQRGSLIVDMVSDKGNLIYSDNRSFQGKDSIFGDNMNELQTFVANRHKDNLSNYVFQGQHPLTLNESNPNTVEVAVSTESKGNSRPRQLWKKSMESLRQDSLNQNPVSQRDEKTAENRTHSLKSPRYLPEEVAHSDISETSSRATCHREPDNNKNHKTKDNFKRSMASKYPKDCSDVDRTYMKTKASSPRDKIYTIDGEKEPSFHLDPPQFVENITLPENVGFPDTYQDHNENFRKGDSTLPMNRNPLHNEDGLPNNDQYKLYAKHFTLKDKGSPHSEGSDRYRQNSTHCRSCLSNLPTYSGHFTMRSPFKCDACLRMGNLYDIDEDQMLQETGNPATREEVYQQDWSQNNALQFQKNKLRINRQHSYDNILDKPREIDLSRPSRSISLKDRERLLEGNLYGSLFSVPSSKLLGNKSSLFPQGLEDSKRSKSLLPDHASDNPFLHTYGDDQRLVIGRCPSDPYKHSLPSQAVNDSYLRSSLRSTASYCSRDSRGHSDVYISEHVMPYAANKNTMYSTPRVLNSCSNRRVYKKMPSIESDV

What is called Ki is the dissociation constant of the complex between target and ligand, obtained from inhibition or displacement. A low value points to higher affinity. Regarding `Oc1ccc(CC(O)CN2CCC(O)(Cc3ccc(Cl)cc3)CC2)cc1` (stereo not given), the Ki turned out to be 15 nM in assay [1] and 5610 nM in assay [2]. Further, the Selectivity ratio in assay [3] was determined as 374.
Take `COC(Cc1ccc(O)cc1)CN1CCC(Cc2ccccc2)CC1` (stereo not given): the Ki in assay [2] worked out at 305 nM. The Selectivity ratio in assay [3] amounted to 15.
As usually defined, the ED50 is the midpoint of the dose-response relation. A low value points to an effect at a small dose. One may read the IC50 as the concentration that inhibits the measured activity by half. As to `Cc1ccc(CC2(O)CCN(C[C@H](O)Cc3ccc(O)cc3)CC2)cc1`, the median effective dose (ED50) in assay [4] stood at 10 mg/kg. Moreover, the results for the concentration for half-maximal inhibition (IC50) in assay [5] and in assay [7] were 19 nM and greater than 10000 nM, respectively. For the same compound, the values for the Ki in assay [1] and in assay [6] were 4.9 nM and 7300 nM, respectively.
With `Cc1ccc(CC2(O)CCN(CC(O)Cc3ccc(O)cc3)CC2)cc1` (stereo not given), the inhibition constant Ki in assay [1] is 7.5 nM; in assay [2], 5915 nM. In addition, the Selectivity ratio in assay [3] amounted to 789.
Consider `CC(Cc1ccc(O)cc1)CN1CCC(Cc2ccccc2)CC1` (stereo not given), for which the Ki in assay [1] was determined as 3.4 nM; in assay [2] it was 91.5 nM. Further, in assay [3], the Selectivity ratio came out at 27.
In the case of `Oc1ccc(C(O)CCN2CCC(Cc3ccccc3)CC2)cc1` (stereo not given), the Ki came out at 3.8 nM in assay [1] and 24.4 nM in assay [2]. Moreover, the Selectivity ratio in assay [3] came to 6.
As to `O=C(Cc1ccc(O)cc1)CN1CCC(Cc2ccccc2)CC1`, the inhibitory constant (Ki) in assay [1] was found to be 22.6 nM; in assay [2] it was 610 nM. Moreover, the Selectivity ratio in assay [3] was 27.
In the same order, the values of `Oc1ccc(CC(O)CN2CCC(O)(Cc3ccccc3)CC2)cc1` (stereo not given) are 22.6 nM, 4512 nM and 200.
`C[C@@H](CN1CCC(Cc2ccccc2)CC1)[C@@H](O)c1ccc(O)cc1`: the Ki in assay [1] is 5.6 nM; in assay [2], 180 nM. In addition, the Selectivity ratio in assay [3] was 32.
In the case of `Cc1ccc(CC2(O)CCN(C[C@@H](O)Cc3ccc(O)cc3)CC2)cc1`, the ED50 in assay [4] was 25 mg/kg. For the same compound, the figures for the inhibition constant (Ki) in assay [1] and in assay [6] were 7.5 nM and 7300 nM, respectively.
In turn, `Oc1ccc(CC(O)CN2CCC(Cc3ccccc3)CC2)cc1` (stereo not given) gave a Ki in assay [2] of 305 nM. In addition, the Selectivity ratio in assay [3] is 80.
On the same counts, the results for `Oc1ccc(CC(O)CN2CCC(O)(Cc3ccc(Br)cc3)CC2)cc1` (stereo not given) are 2439 nM and 216.
